Here are results for 7 molecules from ChEMBL document CHEMBL1765042, “Utilization of nitrophenylphosphates and oxime-based ligation for the development of nanomolar affinity inhibitors of the Yersinia pestis outer protein H (YopH) phosphatase” (J Med Chem, 2011).

Activity calls are given as the source filed them. The rule behind the calls is not given here.

In series [1] the target is Secreted effector protein (Yersinia pestis, UniProt O68720). Briefly: Inhibition of Yersinia pestis outer protein H expressed in Escherichia coli after 15 to 20 mins. In a few lines:
(§1)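 YopH PTPase domain (residues 164–468) expressed in E. coli. Buffer: 25 mM HEPES pH 7.0–7.6, 50 mM NaCl, 2.5 mM EDTA, 5 mM DTT plus 1 mM fresh DTT, with BSA, no detergent. Inhibitor DMSO dilutions ran 400 to 0.032 μM. Substrate was pNPP (10 mM stock), incubated 25 °C for 15–20 min. pNPP hydrolysis was measured colorimetrically and IC50 came from a Boltzmann sigmoidal fit.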

In another series the test system is Yersinia pestis. Description: Antimicrobial activity against pgm, pla deficient Yersinia pestis CO92 infected in human peripheral blood monocytes assessed as inhibition of intracellular bacterial growth at 10 uM after 16 hrs. The class given is functional, organism-based.
In series [2] the target is Dual specificity protein phosphatase 14 (Homo sapiens, UniProt O95147). Description: Inhibition of human DUSP14. In a few lines:
(§2)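 Recombinant phosphatases: Variola major VH1, human DUSP-14, and catalytic domains of DUSP-22, PTP1B and LAR. Each was assayed by the same spectrophotometric pNPP hydrolysis method as YopH (HEPES pH 7.0–7.6, NaCl, EDTA, DTT, BSA buffer; 25 °C, 15–20 min). IC50 came from a Boltzmann sigmoidal fit.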

The target in series [3] is Secreted effector protein (Yersinia pestis) (UniProt O68720). Briefly: Inhibition of Yersinia pestis outer protein H expressed in Escherichia coli after 15 to 20 mins in presence of 0.01% TX-100. A digest of the protocol: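 YopH PTPase domain (residues 164–468, E. coli-expressed) run in a parallel independent pNPP hydrolysis assay with 0.01% Triton X-100 added. Buffer: 25 mM HEPES pH 7.0–7.6, 50 mM NaCl, 2.5 mM EDTA, DTT, BSA. Inhibitor DMSO dilutions ran 400 to 0.032 μM, incubated 25 °C for 15–20 min. IC50 came from a Boltzmann sigmoidal fit.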

Series [4] addresses Receptor-type tyrosine-protein phosphatase F (Homo sapiens, UniProt P10586). Description: Inhibition of human leukocyte antigen related phosphatase. In a few lines:
as §2

For series [5], the target named is Tyrosine-protein phosphatase non-receptor type 1 (Homo sapiens, UniProt P18031). Briefly: Inhibition of human PTP1B. In a few lines: as §2
Chain of Tyrosine-protein phosphatase non-receptor type 1 (P18031 whole entry): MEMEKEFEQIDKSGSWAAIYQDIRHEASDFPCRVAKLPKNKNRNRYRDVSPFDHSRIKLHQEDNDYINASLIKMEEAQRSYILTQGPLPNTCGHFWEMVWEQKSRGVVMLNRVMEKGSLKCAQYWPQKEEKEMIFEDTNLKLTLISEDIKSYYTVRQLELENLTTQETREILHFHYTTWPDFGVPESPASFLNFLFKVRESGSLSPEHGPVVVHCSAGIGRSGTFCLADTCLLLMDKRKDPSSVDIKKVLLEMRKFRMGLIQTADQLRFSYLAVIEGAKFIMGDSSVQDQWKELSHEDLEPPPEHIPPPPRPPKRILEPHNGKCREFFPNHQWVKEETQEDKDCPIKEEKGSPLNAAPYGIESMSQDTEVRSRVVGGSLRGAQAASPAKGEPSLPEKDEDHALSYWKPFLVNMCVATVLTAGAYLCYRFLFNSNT
For series [6], the target named is Dual specificity protein phosphatase 22 (Homo sapiens, UniProt Q9NRW4). Description: Inhibition of human DUSP22. In a few lines:
as §2

A further series deals with J774. Description: Cytotoxicity against mouse J774 cells assessed as cell viability by measuring ATP level at < 100 uM after 40 hrs. The class given is cell-based. The note with it: j774, 40 h. In a few lines:
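J774 mouse macrophages, 5 × 10^5 cells/well, in Eagle's MEM with 4 mM L-glutamine, 4500 mg/L glucose and 7.5% FBS, at 37 °C, 5% CO2. Compound was diluted from a 10 mM DMSO stock to final 0.1–100 μM (1% DMSO in all wells) and cells were cultured 40 h. Viability was read as cellular ATP content.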

Series [7] in a line: Inhibition of Variola major virus phosphatase VH1. In a few lines: as §2
The target of series [8] is Secreted effector protein (Yersinia pestis) (UniProt O68720). Description: Inhibition of Yersinia pestis outer protein H expressed in Escherichia coli after 15 to 20 mins in absence of 0.01% TX-100. In a few lines: as §1
Substrate in series [9]: O=[N+]([O-])c1ccc(OP(=O)(O)O)cc1-c1ccccc1
The note with it: Yersinia pestis.

Substrate in series [10]: NOCc1ccc(OP(=O)(O)O)c([N+](=O)[O-])c1
The note with it: Yersinia pestis.

Substrate in series [11]: CC(C)(C)c1cc(OP(=O)(O)O)ccc1[N+](=O)[O-]
The note with it: Yersinia pestis.

Substrate in series [12]: CC(C)(C)c1ccc(OP(=O)(O)O)c([N+](=O)[O-])c1
As to conditions: Yersinia pestis.

Substrate in series [13]: Cc1cccc([N+](=O)[O-])c1OP(=O)(O)O
The note with it: Yersinia pestis.

Substrate in series [14]: O=[N+]([O-])c1cccc(C2CCCCC2)c1OP(=O)(O)O
As to conditions: Yersinia pestis.

Substrate in series [15]: O=[N+]([O-])c1ccc(OP(=O)(O)O)c(C2CCCCC2)c1
As to conditions: Yersinia pestis.

Substrate in series [16]: NOCc1cc(OP(=O)(O)O)ccc1[N+](=O)[O-]
The note with it: Yersinia pestis.

Substrate in series [17]: Cc1cc([N+](=O)[O-])ccc1OP(=O)(O)O
As to conditions: Yersinia pestis.

Substrate in series [18]: O=[N+]([O-])c1ccc(OP(=O)(O)O)cc1
The note with it: Yersinia pestis.

Substrate in series [19]: C/C=N/OCc1cc(OP(=O)(O)O)ccc1[N+](=O)[O-]
The note with it: Yersinia pestis.

Substrate in series [20]: O=[N+]([O-])c1cc(-c2ccccc2)ccc1OP(=O)(O)O
As to conditions: Yersinia pestis.

Chain of Receptor-type tyrosine-protein phosphatase F (P10586 whole entry): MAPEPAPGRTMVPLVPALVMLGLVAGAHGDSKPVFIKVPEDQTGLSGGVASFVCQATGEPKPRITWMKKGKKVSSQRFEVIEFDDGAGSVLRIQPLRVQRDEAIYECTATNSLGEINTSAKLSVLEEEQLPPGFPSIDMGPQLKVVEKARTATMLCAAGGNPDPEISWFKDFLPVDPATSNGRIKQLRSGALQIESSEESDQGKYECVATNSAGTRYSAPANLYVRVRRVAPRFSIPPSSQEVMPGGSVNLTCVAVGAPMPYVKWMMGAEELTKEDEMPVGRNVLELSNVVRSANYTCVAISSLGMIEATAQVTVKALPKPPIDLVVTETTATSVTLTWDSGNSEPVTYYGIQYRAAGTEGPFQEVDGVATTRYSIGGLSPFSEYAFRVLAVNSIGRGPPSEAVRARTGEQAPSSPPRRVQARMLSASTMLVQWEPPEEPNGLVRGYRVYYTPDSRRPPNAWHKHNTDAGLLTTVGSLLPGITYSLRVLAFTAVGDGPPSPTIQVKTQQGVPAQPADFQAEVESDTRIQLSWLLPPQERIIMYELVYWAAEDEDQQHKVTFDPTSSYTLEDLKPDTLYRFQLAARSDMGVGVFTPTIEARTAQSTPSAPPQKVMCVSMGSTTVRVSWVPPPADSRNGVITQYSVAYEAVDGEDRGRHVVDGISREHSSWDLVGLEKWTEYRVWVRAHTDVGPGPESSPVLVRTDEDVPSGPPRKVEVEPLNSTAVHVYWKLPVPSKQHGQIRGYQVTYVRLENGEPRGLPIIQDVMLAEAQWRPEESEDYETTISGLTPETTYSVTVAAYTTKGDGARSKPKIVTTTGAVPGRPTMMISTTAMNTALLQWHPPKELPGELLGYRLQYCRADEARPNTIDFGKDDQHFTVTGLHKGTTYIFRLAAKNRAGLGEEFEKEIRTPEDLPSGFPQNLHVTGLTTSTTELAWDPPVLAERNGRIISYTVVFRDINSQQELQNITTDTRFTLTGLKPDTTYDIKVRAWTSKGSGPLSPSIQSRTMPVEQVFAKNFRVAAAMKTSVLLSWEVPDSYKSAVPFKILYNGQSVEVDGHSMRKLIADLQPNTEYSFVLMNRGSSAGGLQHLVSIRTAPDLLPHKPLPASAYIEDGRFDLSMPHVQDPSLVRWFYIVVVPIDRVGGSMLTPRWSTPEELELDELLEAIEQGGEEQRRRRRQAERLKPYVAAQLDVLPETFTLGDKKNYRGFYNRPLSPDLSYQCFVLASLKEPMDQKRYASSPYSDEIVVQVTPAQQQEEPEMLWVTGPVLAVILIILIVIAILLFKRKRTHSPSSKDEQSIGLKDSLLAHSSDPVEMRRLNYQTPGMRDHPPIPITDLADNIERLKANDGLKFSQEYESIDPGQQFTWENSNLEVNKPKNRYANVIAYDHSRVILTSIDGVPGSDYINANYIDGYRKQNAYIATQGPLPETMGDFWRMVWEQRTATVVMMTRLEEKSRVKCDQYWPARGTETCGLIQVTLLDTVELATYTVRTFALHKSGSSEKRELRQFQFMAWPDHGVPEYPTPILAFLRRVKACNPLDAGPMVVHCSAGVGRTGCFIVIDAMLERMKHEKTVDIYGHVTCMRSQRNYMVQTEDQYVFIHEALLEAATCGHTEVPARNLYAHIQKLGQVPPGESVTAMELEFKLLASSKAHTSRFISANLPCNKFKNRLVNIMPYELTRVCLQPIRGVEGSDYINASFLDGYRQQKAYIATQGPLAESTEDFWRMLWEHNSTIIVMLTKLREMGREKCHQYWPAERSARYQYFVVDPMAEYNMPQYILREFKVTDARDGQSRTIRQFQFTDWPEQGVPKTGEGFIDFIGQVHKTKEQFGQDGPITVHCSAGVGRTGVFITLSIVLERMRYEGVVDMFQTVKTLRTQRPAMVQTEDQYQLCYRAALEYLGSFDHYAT
Chain of Dual specificity protein phosphatase 22 (Q9NRW4 whole entry): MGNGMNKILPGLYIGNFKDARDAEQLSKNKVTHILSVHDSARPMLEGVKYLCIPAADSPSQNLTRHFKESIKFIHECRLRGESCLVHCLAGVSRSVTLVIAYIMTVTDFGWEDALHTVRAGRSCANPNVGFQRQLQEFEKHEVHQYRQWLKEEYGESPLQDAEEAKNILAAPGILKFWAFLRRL
Chain of Dual specificity protein phosphatase 14 (O95147 whole entry, the tested form may be a part): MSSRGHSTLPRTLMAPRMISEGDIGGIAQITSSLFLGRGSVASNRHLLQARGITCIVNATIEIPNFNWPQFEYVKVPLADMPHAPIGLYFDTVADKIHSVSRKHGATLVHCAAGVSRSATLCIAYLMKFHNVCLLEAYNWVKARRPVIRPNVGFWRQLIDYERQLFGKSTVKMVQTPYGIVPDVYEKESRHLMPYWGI

Consider `O=P(O)(O)C(F)(F)c1cccc(-c2ccc(CO/N=C/c3ccc(CO)o3)cc2)c1`, for which, in series [1], it took 0.73 µM to reach half-maximal inhibition (IC50).
For the molecule `O=P(O)(O)C(F)(F)c1cccc(-c2ccc(CO/N=C/c3ccco3)cc2)c1`, half-maximal inhibition in series [1] (IC50) was put at 1.2 µM.
With GENTAMICIN, the inhibition result in the series on Yersinia pestis was “Active”.
The molecule `O=P(O)(O)C(F)(F)c1cccc(-c2ccc(CO/N=C/c3ccoc3)cc2)c1` showed an IC50 in series [1] of 3.69 µM. This counts as single-digit micromolar.
In the case of `O=C(O)c1ccc(/C=N/OCc2ccc(-c3cccc(C(F)(F)P(=O)(O)O)c3)cc2)o1`, the IC50 in series [2] was greater than 400 µM; in [4], greater than 400 µM; in [5], 2.23 µM; in series [6], greater than 400 µM; in series [1], 0.19 µM; in [7], greater than 400 µM. Moreover, the inhibition result (in series [3]; in the series on Yersinia pestis; in [8]) was “Active” in each case. For the same molecule, in the series with J774, the Activity entry is “Non-toxic”.
In turn, `Cc1ccc(/C=N/OCc2ccc(-c3cccc(C(F)(F)P(=O)(O)O)c3)cc2)o1` returned an IC50 in [1] of 0.91 µM.

B1: Secreted effector protein (Yersinia pestis), O68720 (protein)
chain: MNLSLSDLHRQVSRLVQQESGDCTGKLRGNVAANKETTFQGLTIASGARESEKVFAQTVLSHVANVVLTQEDTAKLLQSTVKHNLNNYDLRSVGNGNSVLVSLRSDQMTLQDAKVLLEAALRQESGARGHVSSHSHSALHAPGTPVREGLRSHLDPRTPPLPPRERPHTSGHHGAGEARATAPSTVSPYGPEARAELSSRLTTLRNTLAPATNDPRYLQACGGEKLNRFRDIQCCRQTAVRADLNANYIQVGNTRTIACQYPLQSQLESHFRMLAENRTPVLAVLASSSEIANQRFGMPDYFRQSGTYGSITVESKMTQQVGLGDGIMADMYTLTIREAGQKTISVPVVHVGNWPDQTAVSSEVTKALASLVDQTAETKRNMYESKGSSAVGDDSKLRPVIHCRAGVGRTAQLIGAMCMNDSRNSQLSVEDMVSQMRVQRNGIMVQKDEQLDVLIKLAEGQGRPLLNS
As for B1, the Michaelis-Menten constant (Km) in series [9] is 80 µM; in series [10], 1130 µM; in series [11] it was 1140 µM; in series [12], 470 µM; in series [13] it was “Not Active”; in series [14], “Not Active”. Also, the Michaelis constant (Km) in [15] amounted to 260 µM; in [16] it was 410 µM; in series [17], 650 µM; in [18], 600 µM; in [19] it was 170 µM; in [20] it was 150 µM.

As usually defined, the IC50 is the concentration at which inhibition is half-maximal. In general, Km refers to the substrate concentration at which the rate is half of its maximum.
